Screens (PubChem)
In the library only some 3.5% were active in any assay of this set; here they are far more common.
RGS4 pot = RGS4 potentiation or activation; AID 463111; B-score at 10 µM; 310,000 tested, 0.92% active; HEK293 M3R/inducible RGS4, carbachol calcium flux Fluo4; active compounds read low;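 active means B-score of the integrated calcium signal more than 4 SD below the library mean, with starting fluorescence not abnormally high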;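 further: negative B-score means reduced calcium response which marks RGS4 activation or potentiation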
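Assay system: Inducible-RGS4 HEK293 cells carrying M3 receptor | Schedule: Compound preincubation 20 min at room temperature before agonist | Signal: Kinetic calcium fluorescence imaging with Fluo4-AM dye, 2 µM | Read-out basis: B score from integrated fluorescence ratio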
RGS4 block = inhibitors of human RGS4 | P49798 | HEK293 M3R/RGS4 inducible, Fluo-4 calcium flux; active compounds read high; triggered by carbachol at its EC20 | B-score at 10 µM | 310,000 tested, 0.45% active | AID 463165;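 active means B-score, a plate-corrected calcium signal, over three deviations above library mean, with baseline fluorescence within five deviations of library mean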;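 further: RGS4 expression induced by doxycycline in cells with stable M3 receptor; B-score is computed from the integrated fluorescence ratio over baseline after carbachol; higher B-score means a larger calcium signal and so more RGS4 inhibition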
Target sequence (P49798 whole entry, looked up): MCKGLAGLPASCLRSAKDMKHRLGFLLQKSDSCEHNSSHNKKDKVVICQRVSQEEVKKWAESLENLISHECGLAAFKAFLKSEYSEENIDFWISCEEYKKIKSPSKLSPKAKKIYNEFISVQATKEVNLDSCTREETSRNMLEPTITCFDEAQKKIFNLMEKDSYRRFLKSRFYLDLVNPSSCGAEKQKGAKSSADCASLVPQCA
MrgX1 agonist = human MrgX1 receptor agonism, primary screen | Q96LB2 | MrgX1-HEK293 cells, Fluo-4 calcium fluorescence, agonist mode; active compounds read high | B-score at 10 µM | 310,000 tested, 0.44% active | AID 588627;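 active means calcium response B-score plate-corrected fluorescence ratio at least 3 library SD, with starting fluorescence B-score inside 5 SD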
Target sequence (Q96LB2 whole entry, looked up): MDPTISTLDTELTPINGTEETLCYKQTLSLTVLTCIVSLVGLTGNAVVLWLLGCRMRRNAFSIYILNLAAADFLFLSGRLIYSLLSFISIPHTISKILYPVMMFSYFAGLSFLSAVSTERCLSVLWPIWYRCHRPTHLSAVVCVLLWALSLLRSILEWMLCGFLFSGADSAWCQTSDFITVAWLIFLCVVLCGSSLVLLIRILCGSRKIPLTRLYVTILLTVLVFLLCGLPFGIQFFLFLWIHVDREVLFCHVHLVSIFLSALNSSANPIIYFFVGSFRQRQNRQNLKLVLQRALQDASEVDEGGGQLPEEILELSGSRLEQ
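Assay system: MrgX1-expressing HEK293 cells / Amount: fifteen thousand cells per well / Doses: test compound in the initial addition of three / Timing: cells plated overnight, dye loaded 0.5 h 37 °C, 0.5 h room temperature / Technique: kinetic calcium dye fluorescence, Fluo-4 NW / Control set: positive and negative controls per plate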
MrgX1 antagonist = antagonists of human MrgX1 receptor | Q96LB2 | MRGX1-HEK293 calcium flux, Fluo-4, BAM8-22 antagonism; active compounds read low | B-score at 10 µM | 310,000 tested, 1.3% active | AID 588676;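 active means calcium-response B-score plate-corrected more than 3 library SD below zero, starting fluorescence within 5 deviations, no agonist response on first addition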;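 further: peak minus trough fluorescence over baseline after final BAM8-22 challenge near maximal dose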
MrgX1 PAM = allosterically activates human MrgX1 receptor signaling | Q96LB2 | MrgX1-HEK293, Fluo-4 calcium flux, FDSS; active compounds read high | B-score at 10 µM | 310,000 tested, 0.63% active | AID 588675;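 active means plate-corrected calcium response at least 3 library SD above typical, normal starting fluorescence, not activating the receptor alone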;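 further: compound read alongside a low EC10 to EC30 dose of BAM8-22 agonist; peak minus trough fluorescence over baseline measured at the second addition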
RGS4 inh valid = validation of RGS4 inhibitors; shares compounds with RGS4 block; HEK293 M3R/RGS4, carbachol calcium Fluo-4 fluorescence; carbachol added at its EC20; 0 = buffer wells, 100 = carbachol control; calcium response, % at 10 µM; 1,700 tested, 65% active;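 active means duplicate-averaged calcium response above the buffer-only control mean plus 5 SD of those controls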;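 further: integrated fluorescence ratio F max minus min over baseline F0; higher response in RGS4-induced cells means RGS4 inhibition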
RGS4 uninduced = non-induced cell nonspecific activity of RGS4 inhibitors. shares compounds with RGS4 block. HEK293 M3R non-induced, carbachol calcium Fluo-4; submaximal (EC20) carbachol stimulus; buffer wells 0%, carbachol control wells 100%. activity (percent), % at 10 µM. 1,900 tested, 20% active; call rule not given here;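 further: RGS4 induction absent so cells express M3R without RGS4; higher means more calcium signal and flags a non-specific hit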
M3R basal Ca ctr = second RGS4 inhibitor counter-screen in uninduced cells lacking carbachol; shares compounds with RGS4 block; HEK293 M3R/RGS4 non-induced, Fluo-4 calcium, no carbachol; normalised: buffer wells 0%, carbachol wells 100%; calcium response (agonist-mode artifact), % at 10 µM; 1,900 tested, 22% active; AID 493001;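 active means duplicate-averaged calcium rise in uninduced cells above buffer wells' mean plus 5 SD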
Large screens that a line does not name were inactive (follow-up assays come after a bar, where shown).

COCCOC(=O)/C(=C/c1ccc(OC(=O)c2ccccc2)cc1)C(C)=O	RGS4 block 15, MrgX1 agonist 31 | RGS4 inh valid 82% | RGS4 uninduced inactive | M3R basal Ca ctr 16%
COc1ccc(Nc2nnc(-c3ccc(C)cc3)c3ccccc23)cc1C(=O)N1CCCCC1	none | RGS4 uninduced inactive | M3R basal Ca ctr inactive
CC(=O)N1N=C(c2c(-c3ccccc3)c3cc(C)ccc3[nH]c2=O)CC1c1ccco1 (stereo not drawn)	none | RGS4 uninduced inactive | M3R basal Ca ctr inactive
COc1ccc(C2=NN(c3ccc(C(=O)O)cc3)C(c3ccc(OC)c(OC)c3)C2)cc1 (stereo not drawn)	RGS4 block 9.3 | RGS4 inh valid 18% | RGS4 uninduced 38% | M3R basal Ca ctr inactive
COC(=O)c1sc(N2C(=O)C(=O)/C(=C(/O)c3ccccc3)C2c2ccco2)nc1C (stereo not drawn)	none | RGS4 inh valid inactive | RGS4 uninduced inactive | M3R basal Ca ctr inactive
COC(=O)c1c(C)oc2c1cc(NS(=O)(=O)c1ccc(C(=O)O)cc1)c1ccccc12	RGS4 block 5.6 | RGS4 inh valid 16% | RGS4 uninduced inactive | M3R basal Ca ctr inactive
COC(=O)c1cc(C)[nH]c2c(C)cc3nc4ccccc4c3c12	none
CCOC(=O)/C=C/C(=O)OCC(=O)N1CCN(C(=O)c2ccco2)CC1	RGS4 block 5.7 | RGS4 inh valid 18% | RGS4 uninduced inactive | M3R basal Ca ctr inactive
COc1ccc(NC(=O)/C(C#N)=C/c2ccc(Sc3nncn3C)c([N+](=O)[O-])c2)cc1	RGS4 block 6.8 | RGS4 inh valid 18% | RGS4 uninduced inactive | M3R basal Ca ctr inactive
COc1ccc2o/c(=N\O)c(C(=O)Nc3ccc(C)cc3)cc2c1	RGS4 block 12 (no result: MrgX1 agonist, MrgX1 antagonist, MrgX1 PAM) | RGS4 inh valid 14% | RGS4 uninduced inactive | M3R basal Ca ctr inactive
O=C(NCCN1CCOCC1)c1cc([N+](=O)[O-])cc([N+](=O)[O-])c1	none
CCOC(=O)c1c(-c2ccccc2)csc1NC(=O)CSc1nc(N)cc(N)n1	RGS4 block 5.51 | RGS4 inh valid 6.0% | RGS4 uninduced inactive | M3R basal Ca ctr inactive
CCCCn1c(=O)[nH]c(=O)c2c1nc(Cn1ncc(Cl)c(Cl)c1=O)n2CCC	RGS4 block 21 | RGS4 inh valid 34% | RGS4 uninduced 56% | M3R basal Ca ctr inactive
CCOC(=O)/C(C#N)=C1\SS/C(=C(/C#N)C(=O)OCC)S1	none
COc1ccc(CCNC(=O)CC2COc3ccccc3O2)cc1OC (stereo not drawn)	RGS4 block 13 | RGS4 inh valid inactive | RGS4 uninduced inactive | M3R basal Ca ctr inactive
COc1ccccc1/C=C/C=N/n1c(-c2cc(C)[nH]n2)n[nH]c1=S	none | RGS4 uninduced inactive | M3R basal Ca ctr inactive
Cc1nc2ccccn2c1C(=O)N/N=C/c1ccccc1	none
Cc1cc(C(C)(C)C)cc(C)c1C[n+]1ccc2ccccc2c1	none
O=C(Cn1cnnn1)NC1CCCN(Cc2ccccc2F)C1 (stereo not drawn)	none
Cc1cccc2sc(NNC(=O)c3ccc(S(=O)(=O)N4CC(C)CC(C)C4)cc3)nc12 (stereo not drawn)	RGS4 block 6.5 | RGS4 inh valid 10% | RGS4 uninduced inactive | M3R basal Ca ctr inactive
CCOc1ccc(-c2nnc(SCC(=O)Nc3ccc4c(c3)c3ccccc3n4CC)n2N)cc1	none | RGS4 inh valid inactive | RGS4 uninduced inactive | M3R basal Ca ctr inactive
NC(=O)CCN(C1CCCCC1)S(=O)(=O)c1cccc2nsnc12	none
CCOCCCNC(=O)CN1C(=O)COc2ccc(S(=O)(=O)N3CCCCCC3)cc21	none | RGS4 inh valid inactive | RGS4 uninduced inactive | M3R basal Ca ctr inactive
O=C(N/N=C/c1ccc(O)cc1O)/C(=C/c1ccccc1)CCO	RGS4 block 9.6 | RGS4 inh valid 53% | RGS4 uninduced 38% | M3R basal Ca ctr inactive
Nc1ccc(C(=O)N/N=C\c2ccc(OC(=O)c3ccccc3Cl)cc2)cc1	none
Cc1cc(N=Cc2cc(Cl)ccc2O)no1	RGS4 block 5.69 | RGS4 inh valid 7.0% | RGS4 uninduced 30.5% | M3R basal Ca ctr inactive
CCCOCc1ccc(O)c2ncccc12	none
CCOc1cc(/C=C2/C(=O)NN(c3cccc(Cl)c3)C2=O)ccc1O	RGS4 block 5.7 | RGS4 inh valid 5.0% | RGS4 uninduced inactive | M3R basal Ca ctr 20%
COc1ccc(CNC(=O)CCNS(=O)(=O)c2ccc(C)cc2)cc1	none | RGS4 inh valid inactive | RGS4 uninduced inactive | M3R basal Ca ctr inactive
Nc1c(C(=O)O)ccc2c1C(=O)c1ccccc1C2=O	none
CC(=O)OCCCNc1cc(Sc2nc3ccccc3s2)c2nonc2c1[N+](=O)[O-]	RGS4 block 4.7 | RGS4 inh valid inactive | RGS4 uninduced inactive | M3R basal Ca ctr 113%
CN(C)CCCNc1c2ccccc2nc2ccccc12	none
Cc1ccc(NC(=O)OCc2cc(-c3ccccc3)on2)cc1	none | RGS4 inh valid inactive | RGS4 uninduced inactive | M3R basal Ca ctr inactive
CCOc1ccc(-c2nnc(Nc3ccc(OC)c(C(=O)N4CCCCC4)c3)c3ccccc23)cc1	none | RGS4 inh valid inactive | RGS4 uninduced inactive | M3R basal Ca ctr inactive
CCOC(=O)c1cnc2c(C)cccc2c1Nc1cccc(C(=O)O)c1	none
S=C(NCc1ccco1)NCC(c1ccco1)N1CCCCC1 (stereo not drawn)	none
COc1ccccc1-c1coc2c(CN3CCCC(C)C3)c(O)ccc2c1=O (stereo not drawn)	none
CCOC(=O)[C@@H]1[C@H]2COc3cc(OC)ccc3[C@H]2N2C(=O)N(c3cccc(Cl)c3)C(=O)[C@@]12C	none | RGS4 inh valid inactive | RGS4 uninduced inactive | M3R basal Ca ctr inactive
Cc1ccc(NC2=C(N3CCCCC3)C(=O)c3ccccc3C2=O)cc1	none
C[C@@]12C(=O)N(CCO)CC(=O)N1[C@H](/C=C/c1ccccc1)[C@@H]1C(=O)N(c3ccccc3)C(=O)[C@@H]12	none
O=C(N/N=C/c1cc(Cl)cc([N+](=O)[O-])c1O)NC12CC3CC(CC(C3)C1)C2	RGS4 block 9.1 | RGS4 inh valid 12% | RGS4 uninduced inactive | M3R basal Ca ctr inactive
CC1(C(=O)OCC(=O)Nc2cccc(S(=O)(=O)NC3=NCCCCC3)c2)CC1(Cl)Cl (stereo not drawn)	none
CCSc1nc2ccccc2n1C(=O)/C=C\c1ccc(OC)c(OC)c1	RGS4 block 14 | RGS4 inh valid 22% | RGS4 uninduced 76% | M3R basal Ca ctr 7.5%
CCc1nc(SCC(=O)N2CCCC2)c2c(=O)n(C)c(=O)n(C)c2n1	none
